NALP3 yeast inh: NALP3 inflammasome inhibitors in reconstituted yeast, primary screen, luminescence, uHTS; Yeast reconstituted NLRP3/ASC/caspase-1, beta-gal luminescence, 24 h; inhibition, % at 10 µM; hit rate 0.39% among 330,000;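 active = inhibition of 50% or more; inactive = inhibition below 50%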
Arrestin-AP2 inh: inhibitors of beta-arrestin/AP2 binding, primary screen, biochemical, GPCR trafficking, flow cytometry; inhibition, % at 10 µM; hit rate 0.31% among 340,000; beta-arrestin 1 C-terminal peptide binding to AP2 beta2-adaptin appendage (human); AID 504490, 2011; FITC-arrestin peptide / GST-AP2 beads; AP2 beta2 appendage carries R879A mutation;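 active = inhibition above a set limit, near 3 SD of compounds lacking own fluorescence, cut at about 54% in these data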
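test system = AP2 appendage R879A on GSH beads | buffer or medium = PBS plus Tween 20 (0.05%) and BSA (0.1%) | incubation = 12 min plus 1 h, RT | detection = bead flow cytometry, FITC channel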
ALR H2O2 inh: inhibitors of human ALR sulfhydryl oxidase, primary screen, biochemical, H2O2 detection, HRP-luminol luminescence, single point | inhibition, % (no concentration beside the values) | FAD-linked sulfhydryl oxidase ALR (Homo sapiens), P55789 | hit rate 3.8% among 290,000 | purified ALR, DTT oxidation;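 active = mean replicate inhibition above about 79%, with every replicate also reaching it, limit read from the data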
Target sequence (P55789 whole entry, looked up): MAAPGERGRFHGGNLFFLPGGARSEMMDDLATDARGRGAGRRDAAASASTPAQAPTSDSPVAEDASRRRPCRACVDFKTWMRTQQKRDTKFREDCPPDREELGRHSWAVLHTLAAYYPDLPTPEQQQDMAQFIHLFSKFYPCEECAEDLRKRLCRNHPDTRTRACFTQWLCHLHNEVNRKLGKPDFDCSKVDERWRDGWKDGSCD
PolyA inh: polyadenylation inhibitors in yeast reporter cells, primary screen, luminescence, S. cerevisiae. activity score, % at 12 µM. hit rate 0.02% among 300,000. AID 1875, 2009. S. cerevisiae SKY197-pL101 polyadenylation reporter, beta-gal luminescence; efflux-impaired pdr1/pdr3 knockout yeast; score 100 = 6 SD above DMSO;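 active = lowest replicate activity score at least 50, where 100 means six control SD above control mean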;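 also: yeast exposed to compound for 9 h at 30 °C; higher score means more reporter readthrough which indicates perturbed polyadenylation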
Pemphigus Ab inh: inhibitors of pemphigus antibody binding to DSG3, primary screen, biochemical, bead-based, flow cytometry, scFv-GFP | Desmoglein-3 (Homo sapiens), P32926 | DSG3-coupled beads, scFv-anti-DSG3-GFP binding; stronger effect = lower value | binding (percent of control), % at 10 µM | hit rate 0.48% among 310,000;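 active = binding more than 3 SD below its plate's average and above zero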
NALP1 inh: NALP1 inflammasome inhibitors in reconstituted yeast, colorimetric, S. cerevisiae, triplicate retest; hit rate 0.61% among 280,000; S. cerevisiae NALP1/ASC/caspase-1 growth, X-gal OD620, 72 h; inhibition, % at 10 µM; in the data active = inhibition mostly above about 24%, no sharp cut-off; inactive = mostly below about 32%
Hits are given with their value; n = inactive; u = inconclusive; x = no result shown. Sampled rows, rich in hits. Any-hit rate of the full collection: about 4.6%.

SMILES	NALP3 yeast inh	Arrestin-AP2 inh	ALR H2O2 inh	PolyA inh	Pemphigus Ab inh	NALP1 inh
CC1=C(CC(=O)NCC(=O)NCC(=O)O)c2cc(F)ccc2/C1=C/c1ccc(S(C)=O)cc1 (stereo unspecified)	n	n	n	n	n	n
COc1ccc2nc(NC(=O)CSc3nnnn3C)sc2c1	n	n	n	n	-8.1	n
CC1CC2=C(C(=O)O1)C(c1ccccc1)Nc1ccccc1N2 (stereo unspecified)	n	n	98.0	n	n	n
CC1CCCC(C)N1/N=C/c1ccc(O)cc1 (stereo unspecified)	n	n	94	n	n	n
CCC(c1nnnn1CCOC)N(Cc1cc2c(C)cc(C)cc2[nH]c1=O)CC1CCCO1 (stereo unspecified)	n	n	n	n	n	n
COc1ccc(CCn2c(C)cc(C(=O)COC(=O)c3ccc(NC(=O)CC#N)cc3)c2C)cc1	n	n	n	n	u	n
CN(CC(=O)Nc1ccccc1N1CCOCC1)S(=O)(=O)c1ccc(F)cc1	n	n	n	n	n	n
Cn1ncc2c(Nc3ccc(O)cc3)nc(Cl)nc21	n	n	91	n	n	n
COc1ccccc1NC(=O)CSc1nc(O)cc(=O)n1C	n	n	98.8	n	n	n
COc1ccc(CCNc2nc(-c3ccc(O)cc3)cs2)cc1OC	n	n	n	n	n	n
O=C(C1CC(=O)N(C2CCCCC2)C1)N1CCN(c2cccc(C(F)(F)F)c2)CC1 (stereo unspecified)	n	n	n	n	n	n
CCOC(=O)C1=C(N)Oc2cc(O)ccc2C1c1cccc([N+](=O)[O-])c1 (stereo unspecified)	n	n	85	n	n	n
Cc1nnc(Nc2ccc(O)cc2)[nH]c1=O	n	n	98.7	n	n	n
CCn1c(SCC(=O)Nc2cc(C)on2)nnc1-c1cccc(C)c1	n	n	n	n	n	n
CC1CC(C)CN(C(=O)CNS(=O)(=O)c2ccc(Br)s2)C1 (stereo unspecified)	n	n	x	n	n	n
COc1cccc(C2C3=C(CCCC3=O)Nc3[nH]n(-c4ccccc4)c(=O)c32)c1 (stereo unspecified)	n	n	78	n	n	n
O=C1C=C(O)c2c(O)cc(O)c(O)c2C1=O	n	n	98	n	79	x
CC(=O)N1CCN=C1SCc1ccccc1Cl	n	n	100.8	n	n	n
CCN(CC)c1ccc(NC(=O)c2cnc3ccccn3c2=O)c(C)c1	n	n	99.3	n	n	n
Nc1nc(SCc2ccc(Cl)cc2Cl)nc2nc3c(cc12)CCCC3	n	n	90	n	n	n
O=C(NCCCn1ccnc1)C1CCN(S(=O)(=O)c2cc([N+](=O)[O-])ccc2Cl)CC1	n	n	n	x	n	x
O=C1S/C(=C\c2ccc(O)c([N+](=O)[O-])c2)C(=O)N1c1ccccc1Cl	n	n	x	83.1	n	28.5
Cc1ccc(CCNC(=O)CS(=O)Cc2nc(-c3ccccc3F)oc2C)cc1 (stereo unspecified)	n	n	99	n	n	n
Cn1cccc1/C=N\NC(=O)C1COc2ccc(C(C)(C)C)cc2O1 (stereo unspecified)	n	n	n	n	23.8	n
O=C(Nc1cc2c(cc1Cl)-c1ccc([N+](=O)[O-])cc1C2=NO)C(F)(F)F	x	n	x	x	n	x
SMILES	NALP3 yeast inh	Arrestin-AP2 inh	ALR H2O2 inh	PolyA inh	Pemphigus Ab inh	NALP1 inh
CC1=CC(C)(C)Nc2ccc(OC(=O)CN3C(=O)c4ccccc4C3=O)cc21	n	n	n	n	n	64
CCCCNc1nc(-c2ccccc2)c(C(=O)OCC)cc1C#N	n	n	n	n	n	44.4
CN(CCOc1ccc(Cl)cc1)C(=O)c1cccc(S(=O)(=O)N2CCN(c3ccccc3)CC2)c1	x	n	x	x	x	x
CCC[C@H]1CN(c2ccc(Br)cc2)C(=O)[C@@H]1CC(=O)Nc1ccccc1	x	x	x	x	n	x
O=C(NC(Cc1ccccc1)C(=O)N1CCCCC1)c1ccccc1 (stereo unspecified)	n	n	x	n	n	x
CCn1c(CC(=O)Nc2ccccc2OC)nnc1SCC(=O)Nc1ccccc1F	n	n	93.1	n	n	n
CCNC(=O)Oc1ccc[nH]c1=O	n	n	n	n	n	37
Cc1ccc(O)c(-c2cc(-c3ccccc3[N+](=O)[O-])[nH]n2)c1	n	n	n	n	n	n
COc1ccc(C(=O)Nc2ccc(C)cc2C(=O)c2ccccc2)c(OC)c1	n	n	97	n	n	n
COc1ccc(N(C)S(=O)(=O)c2cccc(C(=O)Nc3nc(C)c(C(C)=O)s3)c2)cc1	n	n	99	x	x	x
COc1ccccc1NS(=O)(=O)c1cccc(NC(=O)c2cncc(Br)c2)c1	n	n	n	x	n	x
O=C(OCc1cccc(F)c1)c1ccc2c(=O)n3c(nc2c1)CCC3	n	n	x	n	n	35
O=C(/C=C/c1ccc(OC(F)F)cc1)Nc1cccc(S(=O)(=O)N2CCOCC2)c1	n	n	n	n	n	n
CC1(NC(=O)CSc2nnc(-c3c[nH]c4ccccc34)n2C2CC2)CCS(=O)(=O)C1 (stereo unspecified)	n	n	n	x	n	x
Cc1ccc(C2NC(=O)c3c(sc(C)c3C)N2)c(O)c1 (stereo unspecified)	n	n	92	n	n	n
Cc1cccc(Sc2c([N+](=O)[O-])ncn2C)n1	n	n	n	n	n	n
COCCn1nnnc1C(CC(C)C)N1CCN(c2ccccc2)CC1 (stereo unspecified)	n	n	93	n	x	n
O=C(NCCc1ccco1)C(=O)NCC1OCCCN1S(=O)(=O)c1cc(F)ccc1F (stereo unspecified)	n	n	n	n	n	n
CCn1c(COc2ccccc2C)nnc1SCC(=O)OC	n	n	n	n	n	22.3
Cc1oc2cc(O)ccc2c(=O)c1Oc1ccc2ccccc2c1	n	n	n	n	n	32
Cn1c(-c2cccc([N+](=O)[O-])c2)cnc1NCc1ccc(C#N)cc1	n	n	98.6	n	n	n
CCN1C(=O)[C@H]2[C@@H](c3ccc(C)cc3)N[C@]3(CCCN(Cc4cccn4C)C3=O)[C@H]2C1=O	x	x	x	x	n	x
COc1ccc(NC(=O)COC(=O)CCc2ccc(S(=O)(=O)N3CCOCC3)cc2)c(OC)c1	n	n	x	x	n	x
O=C(Cc1cccc2ccccc12)N/N=C/c1ccc2cccc(O)c2n1	n	n	n	n	59	x
O=C(NC1CC1)c1cc(-c2ccco2)nc2ccccc12	x	n	x	n	72	x
SMILES	NALP3 yeast inh	Arrestin-AP2 inh	ALR H2O2 inh	PolyA inh	Pemphigus Ab inh	NALP1 inh
COC(=O)c1cc(CSc2nc3ccccc3c(=O)n2C)oc1C	n	n	n	n	n	24
CCn1c2ccccc2c2cc(NC(=O)c3ccccc3-c3ccccc3C(=O)O)ccc21	n	n	98	n	n	n
O=C(COC(=O)CNS(=O)(=O)c1ccc2ccccc2c1)Nc1ccccc1Sc1ccccc1	n	n	n	n	n	x
CCOc1ccc(NC(=O)CSc2nnc(CNC(=O)c3ccco3)o2)cc1	n	n	n	n	n	n
O=C(OCC(=O)C12CC3CC(CC(C3)C1)C2)c1ccccc1O	n	n	n	x	70	x
COc1ccc(NC(=O)c2ccc(-c3ccc(OC)cc3)s2)cc1	n	n	n	n	55.0	n
COc1ccccc1NC(=O)N(C)C[C@H]1OCc2cnnn2CCCC(=O)N([C@H](C)CO)C[C@@H]1C	x	x	x	x	n	x
COc1ccccc1NC1=C(N2CCCCC2)C(=O)c2ccccc2C1=O	n	n	n	n	n	80
O=[n+]1cc(-c2ccccc2)n([O-])c2c1CCCCC2	n	n	n	n	n	n

Bioassay records (PubChem BioAssay)
